From ChEMBL document CHEMBL1649433, “Violacein extracted from Chromobacterium violaceum inhibits Plasmodium growth in vitro and in vivo” (Antimicrob Agents Chemother, 2009)
Calls of active or inactive are those of the source. The calls are words filed in the database; no cut-off is given here.

Experiments:
Plasmodium chabaudi [1] = test: Antimalarial activity against nonlethal Plasmodium chabaudi chabaudi AS infected in C57BL/6 mouse assessed as inhibition of parasitemia at 0.075 mg/kg/day, ip administered 1 hr post-infection and measured on day 5 post-infection; format: functional, organism-based
Procedure, shortened: (§1)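 C57BL/6 mice (7-10 per group, 7-10 weeks old, 20 ± 3 g) were infected i.p. with 10^6 P. chabaudi chabaudi AS infected erythrocytes. Violacein was given i.p. daily for 11 days (days 0-10), starting 1 h post-infection. Parasitemia was counted daily on Giemsa-stained smears (≥1,000 erythrocytes) and inhibition was calculated against untreated infected mice.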

Plasmodium chabaudi [2] = test: Antimalarial activity against lethal Plasmodium chabaudi chabaudi AJ infected in C57BL/6 mouse assessed as mouse survival rate at 7.5 mg/kg/day, ip administered 1 hr post-infection and measured on day 9 post-infection; format: functional; conditions: route intraperitoneal
Procedure, shortened: (§2)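 C57BL/6 mice, groups of 10, aged 7-10 weeks, 20 ± 3 g, infected i.p. with 106 IE of lethal P. c. chabaudi AJ; 7.5 mg/kg/day given i.p. for 11 consecutive days (days 0-10 p.i.), first dose 1 h p.i.; survival followed daily versus untreated mice; Log-Rank test.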

Plasmodium chabaudi [3] = test: Antimalarial activity against lethal Plasmodium chabaudi chabaudi AJ infected in C57BL/6 mouse assessed as mouse survival rate at 7.5 mg/kg/day, ip administered 1 hr post-infection and measured on day 16 post-infection; format: functional; conditions: route intraperitoneal; procedure, shortened: as §2
Plasmodium chabaudi [4] = test: Antimalarial activity against lethal Plasmodium chabaudi chabaudi AJ infected in C57BL/6 mouse assessed as mouse survival rate at 7.5 mg/kg/day, ip administered 1 hr post-infection and measured on day 14 post-infection; format: functional; conditions: route intraperitoneal; procedure, shortened: as §2
Plasmodium chabaudi [5] = test: Antimalarial activity against nonlethal Plasmodium chabaudi chabaudi AS infected in C57BL/6 mouse assessed inhibition of parasitemia at 7.5 mg/kg/day, ip for 10 days followed by compound withdrawal and measured on day 16 post-infection; format: functional; conditions: route intraperitoneal
Procedure, shortened: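 Mice infected i.p. with 106 P. c. chabaudi AS IE; 7.5 mg/kg/day given i.p. for 11 days (0-10 p.i.) from 1 h p.i., then withdrawn. Parasitemia followed in Giemsa-stained smears until day 22 p.i. versus untreated mice; Mann-Whitney U test.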

Plasmodium falciparum [6] = test: Antimalarial activity against Plasmodium falciparum young blood forms (0 to 24 hrs ring stage) infected in erythrocytes after 24 hrs by [3H]hypoxanthine incorporation assay; format: functional, organism-based
Procedure, shortened: (§3)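 Synchronized (±6 h) P. falciparum 3D7 blood stages were prepared by repeated 5% sorbitol treatment. Rings (0-24 h) or trophozoites/schizonts (24-48 h) were used at 1% parasitemia and 2% final hematocrit, exposed to violacein for 24 h, and growth was read by [3H]-hypoxanthine incorporation. Inhibition % = [1 − (CPM treated − CPM uninfected RBC)/(CPM untreated − CPM uninfected RBC)] × 100. Runs were in triplicate.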

Plasmodium chabaudi [7] = test: Antimalarial activity against nonlethal Plasmodium chabaudi chabaudi AS infected in C57BL/6 mouse assessed as inhibition of parasitemia at 3.75 mg/kg/day, ip administered 1 hr post-infection and measured on day 7 post-infection; format: functional; conditions: route intraperitoneal
Procedure, shortened: (§4)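 C57BL/6 mice (7-10 per group, aged 7-10 weeks, 20 ± 3 g) infected i.p. with 106 IE of P. c. chabaudi AS; given daily i.p. doses of 0.75 to 7.5 mg/kg/day for 11 consecutive days (days 0-10), first dose 1 h p.i. Parasitemia counted daily in Giemsa-stained smears (≥1,000 erythrocytes) until day 12; inhibition relative to untreated mice.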

Plasmodium chabaudi [8] = test: Antimalarial activity against nonlethal Plasmodium chabaudi chabaudi AS infected in C57BL/6 mouse assessed as inhibition of parasitemia at 7.5 mg/kg/day, ip administered 1 hr post-infection and measured on day 8 post-infection; format: functional; conditions: route intraperitoneal; procedure, shortened: as §4
[9] = Toxicity in erythrocytes assessed as red blood cell density at 14 uM after 48 hrs; format: cell-based; conditions: erythrocyte
Procedure, shortened: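 Uninfected erythrocytes were cultured 48 h at 37°C with a range of violacein concentrations. Cells were counted in a Neubauer chamber. RBC density was expressed as % of the drug-free control: (RBC/mL with violacein ÷ RBC/mL without) × 100. Results are means of triplicates ± SD, with Mann-Whitney U test for significance.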

Plasmodium chabaudi [10] = test: Antimalarial activity against nonlethal Plasmodium chabaudi chabaudi AS infected in C57BL/6 mouse assessed as inhibition of parasitemia at 7.5 mg/kg/day, ip administered 1 hr post-infection and measured on day 7 post-infection; format: functional; conditions: route intraperitoneal; procedure, shortened: as §4
Plasmodium chabaudi [11] = test: Antimalarial activity against nonlethal Plasmodium chabaudi chabaudi AS infected in C57BL/6 mouse assessed as inhibition of parasitemia at 0.75 mg/kg/day, ip administered 1 hr post-infection and measured on day 8 post-infection; format: functional; conditions: route intraperitoneal; procedure, shortened: as §4
Plasmodium chabaudi [12] = test: Antimalarial activity against nonlethal Plasmodium chabaudi chabaudi AS infected in C57BL/6 mouse assessed as inhibition of parasitemia at 3.75 mg/kg/day, ip administered 1 hr post-infection and measured on day 8 post-infection; format: functional; conditions: route intraperitoneal; procedure, shortened: as §4
Plasmodium chabaudi [13] = test: Antimalarial activity against nonlethal Plasmodium chabaudi chabaudi AS infected in C57BL/6 mouse assessed as inhibition of parasitemia at 0.75 mg/kg/day, ip administered 1 hr post-infection and measured on day 7 post-infection; format: functional; conditions: route intraperitoneal; procedure, shortened: as §4
Plasmodium chabaudi [14] = test: Antimalarial activity against nonlethal Plasmodium chabaudi chabaudi AS infected in C57BL/6 mouse assessed as inhibition of parasitemia at 0.075 mg/kg/day, ip administered 1 hr post-infection and measured on day 6 post-infection; format: functional, organism-based; procedure, shortened: as §1
Plasmodium chabaudi [15] = test: Antimalarial activity against nonlethal Plasmodium chabaudi chabaudi AS infected in C57BL/6 mouse assessed as inhibition of parasitemia at 0.75 mg/kg/day, ip administered 1 hr post-infection and measured on day 6 post-infection; format: functional; conditions: route intraperitoneal; procedure, shortened: as §4
Plasmodium falciparum [16] = test: Antimalarial activity against chloroquine-sensitive Plasmodium falciparum 3D7 infected in erythrocytes after 48 hrs by [3H]hypoxanthine incorporation assay; format: functional, organism-based
Procedure, shortened: (§5)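 Erythrocytes infected with P. falciparum at 1% parasitemia, 2% final hematocrit; growth read by [3H]-hypoxanthine incorporation after 48 h at 37°C. Inhibition % = [1 – (CPM treated IE – CPM NE)/(CPM untreated IE – CPM NE)] x 100, untreated IE as 100% growth. Triplicates, at least three times with different batches and cells; concentrations from 0.06 µM upward; IC50 from dose-response.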

Plasmodium chabaudi [17] = test: Antimalarial activity against nonlethal Plasmodium chabaudi chabaudi AS infected in C57BL/6 mouse assessed as inhibition of parasitemia at 3.75 mg/kg/day, ip administered 1 hr post-infection and measured on day 5 post-infection; format: functional; conditions: route intraperitoneal; procedure, shortened: as §4
Plasmodium chabaudi [18] = test: Antimalarial activity against nonlethal Plasmodium chabaudi chabaudi AS infected in C57BL/6 mouse assessed as inhibition of parasitemia at 7.5 mg/kg/day, ip administered 1 hr post-infection and measured on day 6 post-infection; format: functional; conditions: route intraperitoneal; procedure, shortened: as §4
Plasmodium chabaudi [19] = test: Antimalarial activity against nonlethal Plasmodium chabaudi chabaudi AS infected in C57BL/6 mouse assessed as inhibition of parasitemia at 0.075 mg/kg/day, ip administered 1 hr post-infection and measured on day 7 post-infection; format: functional, organism-based; procedure, shortened: as §1
Plasmodium falciparum [20] = test: Antimalarial activity against Plasmodium falciparum mature blood forms (24 to 48 hrs ring stage) infected in erythrocytes after 24 hrs by [3H]hypoxanthine incorporation assay; format: functional, organism-based; conditions: in the assay text read “trophozoites and schizonts stage” for “ring stage”; procedure, shortened: as §3
Plasmodium chabaudi [21] = test: Antimalarial activity against nonlethal Plasmodium chabaudi chabaudi AS infected in C57BL/6 mouse assessed as inhibition of parasitemia at 3.75 mg/kg/day, ip administered 1 hr post-infection and measured on day 6 post-infection; format: functional; conditions: route intraperitoneal; procedure, shortened: as §4
Plasmodium chabaudi [22] = test: Antimalarial activity against nonlethal Plasmodium chabaudi chabaudi AS infected in C57BL/6 mouse assessed as inhibition of parasitemia at 7.5 mg/kg/day, ip administered 1 hr post-infection and measured on day 5 post-infection; format: functional; conditions: route intraperitoneal; procedure, shortened: as §4
Plasmodium chabaudi [23] = test: Antimalarial activity against nonlethal Plasmodium chabaudi chabaudi AS infected in C57BL/6 mouse assessed as inhibition of parasitemia at 0.075 mg/kg/day, ip administered 1 hr post-infection and measured on day 8 post-infection; format: functional; conditions: route intraperitoneal
Plasmodium chabaudi [24] = test: Antimalarial activity against nonlethal Plasmodium chabaudi chabaudi AS infected in C57BL/6 mouse assessed as inhibition of parasitemia at 0.75 mg/kg/day, ip administered 1 hr post-infection and measured on day 5 post-infection; format: functional; conditions: route intraperitoneal; procedure, shortened: as §4
Plasmodium chabaudi [25] = test: Antimalarial activity against nonlethal Plasmodium chabaudi chabaudi AS infected in C57BL/6 mouse assessed as inhibition of parasitemia at 7.5 mg/kg/day, ip administered 5 days post-infection and measured on day 7 post-infection; format: functional; conditions: route intraperitoneal
Procedure, shortened: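 Mice infected i.p. with 106 P. c. chabaudi AS IE; 7.5 mg/kg/day given i.p. daily from day 5 p.i. (16% parasitemia) to day 10 (6 days). Parasitemia counted daily in Giemsa-stained smears (≥1,000 erythrocytes) versus untreated mice; Mann-Whitney U test.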

Plasmodium falciparum [26] = test: Antimalarial activity against chloroquine-resistant Plasmodium falciparum S20 infected in erythrocytes after 48 hrs by [3H]hypoxanthine incorporation assay; format: functional, organism-based; procedure, shortened: as §5

**Q.** What does the source list for O=C1NC(c2c[nH]c3ccc(O)cc23)=C/C1=C1\C(=O)Nc2ccccc21 [VIOLACEIN]?
**A.** inhibition (Plasmodium chabaudi [1]): inactive; survival at 7.5 mg/kg/day (Plasmodium chabaudi [2]): 10%; survival at 7.5 mg/kg/day (Plasmodium chabaudi [3]): 80%; survival at 7.5 mg/kg/day (Plasmodium chabaudi [4]): 14%; inhibition in vivo at 7.5 mg/kg/day (Plasmodium chabaudi [5]): 59%; inhibition (Plasmodium falciparum [6]): Active; inhibition in vivo at 3.75 mg/kg/day (Plasmodium chabaudi [7]): 82.1%; inhibition in vivo at 7.5 mg/kg/day (Plasmodium chabaudi [8]): 84.7%; Activity [9]: Toxic; inhibition in vivo at 7.5 mg/kg/day (Plasmodium chabaudi [10]): 86.9%; inhibition in vivo at 0.75 mg/kg/day (Plasmodium chabaudi [11]): 48.9%; inhibition in vivo at 3.75 mg/kg/day (Plasmodium chabaudi [12]): 75.7%; inhibition in vivo at 0.75 mg/kg/day (Plasmodium chabaudi [13]): 39.2%; inhibition (Plasmodium chabaudi [14]): inactive; inhibition in vivo at 0.75 mg/kg/day (Plasmodium chabaudi [15]): 20.4%; IC50 (Plasmodium falciparum [16]): 850 nM; inhibition in vivo at 3.75 mg/kg/day (Plasmodium chabaudi [17]): 33.2%; inhibition in vivo at 7.5 mg/kg/day (Plasmodium chabaudi [18]): 75.4%; inhibition (Plasmodium chabaudi [19]): inactive; inhibition (Plasmodium falciparum [20]): Active; inhibition in vivo at 3.75 mg/kg/day (Plasmodium chabaudi [21]): 64.9%; inhibition in vivo at 7.5 mg/kg/day (Plasmodium chabaudi [22]): 56.5%; inhibition in vivo at 0.075 mg/kg/day (Plasmodium chabaudi [23]): 12%; inhibition in vivo at 0.75 mg/kg/day (Plasmodium chabaudi [24]): 3.58%; inhibition in vivo at 7.5 mg/kg/day (Plasmodium chabaudi [25]): 50.1%; IC50 (Plasmodium falciparum [26]): 630 nM
